Laboratory results as given in ChEMBL document CHEMBL4325842, “Design, synthesis, and biological evaluation of novel aminopyrimidinylisoindolines as AXL kinase inhibitors” (Bioorg Med Chem Lett, 2018).
pIC50: −log10 of the molar value.

What was measured:
[1] = test system: HT-1080; assay: Antiproliferative activity against human HT1080 cells after 2 days by spectrophotometric analysis; type: functional; details: HT-1080, 48 h
[2] = target: Cyclin-dependent kinase 1/cyclin B1 (Homo sapiens) (UniProt P06493+P14635); assay: Inhibition of human CDK1/cyclinB at 10 uM using Histone H1 as substrate by [gamma-33P]-ATP assay relative to control; type: protein-complex assay
How it was run: (§1)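 Commercial kinase panel screen at a single concentration of 10 μM. % inhibition was calculated as 100 minus % activity.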

[3] = target: RAC-alpha serine/threonine-protein kinase (Homo sapiens) (UniProt P31749); assay: Inhibition of human AKT1 at 10 uM using KGSGSGRPRTSSFAEG as substrate by [gamma-33P]-ATP assay relative to control; how it was run: as §1
[4] = target: T1, Serine/threonine-protein kinase PLK1 (Homo sapiens, UniProt P53350); assay: Inhibition of human PLK1 at 10 uM using casein as substrate by [gamma-33P]-ATP assay relative to control
T1 sequence (P53350 whole entry): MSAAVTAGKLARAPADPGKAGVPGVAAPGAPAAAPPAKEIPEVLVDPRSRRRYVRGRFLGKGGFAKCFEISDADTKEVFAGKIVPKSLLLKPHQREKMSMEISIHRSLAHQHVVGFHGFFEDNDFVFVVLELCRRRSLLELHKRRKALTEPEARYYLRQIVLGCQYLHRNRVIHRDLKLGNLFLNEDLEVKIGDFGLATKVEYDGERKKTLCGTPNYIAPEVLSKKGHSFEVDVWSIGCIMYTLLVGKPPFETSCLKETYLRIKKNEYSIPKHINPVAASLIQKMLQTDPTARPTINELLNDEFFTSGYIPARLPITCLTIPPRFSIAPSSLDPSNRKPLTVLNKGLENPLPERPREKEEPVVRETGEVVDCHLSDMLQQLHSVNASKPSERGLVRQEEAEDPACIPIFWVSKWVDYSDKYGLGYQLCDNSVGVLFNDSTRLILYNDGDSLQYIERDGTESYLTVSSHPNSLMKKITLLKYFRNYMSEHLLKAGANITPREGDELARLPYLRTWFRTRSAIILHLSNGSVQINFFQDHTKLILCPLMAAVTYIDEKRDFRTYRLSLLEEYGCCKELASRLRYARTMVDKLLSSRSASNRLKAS
How it was run: (§2)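 Kinase-panel profiling (50 oncogenic kinases) run by an outside contract service. The test compound was tested at a single concentration of 10 μM. Percent inhibition was calculated as 100 minus % remaining activity.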

[5] = target: High affinity nerve growth factor receptor (Homo sapiens) (UniProt P04629); assay: Inhibition of human TRKA at 10 uM using poly[Glu:Tyr] (4:1) as substrate by [gamma-33P]-ATP assay relative to control; how it was run: as §2
[6] = target: Fibroblast growth factor receptor 1 (Homo sapiens) (UniProt P11362); assay: Inhibition of human FGFR1 at 10 uM using KKKSPGEYVNIEFG as substrate by [gamma-33P]-ATP assay relative to control; how it was run: as §1
[7] = target: Receptor-type tyrosine-protein kinase FLT3 (Homo sapiens, UniProt P36888); assay: Inhibition of human FLT3 using EAIYAAPFAKKK as substrate by [gamma-33P]-ATP assay
[8] = target: Tyrosine-protein kinase receptor TYRO3 (Homo sapiens) (UniProt Q06418); assay: Inhibition of human TYRO3 at 10 uM using poly[Glu:Tyr] (4:1) as substrate by [gamma-33P]-ATP assay relative to control; how it was run: as §2
[9] = target: Casein kinase I isoform epsilon (Homo sapiens) (UniProt P49674); assay: Inhibition of human CK1 epsilon at 10 uM using KRRRAL[pS]VASLPGL as substrate by [gamma-33P]-ATP assay relative to control; how it was run: as §1
Casein kinase I isoform epsilon (Homo sapiens), sequence (P49674 whole entry, looked up, canonical isoform): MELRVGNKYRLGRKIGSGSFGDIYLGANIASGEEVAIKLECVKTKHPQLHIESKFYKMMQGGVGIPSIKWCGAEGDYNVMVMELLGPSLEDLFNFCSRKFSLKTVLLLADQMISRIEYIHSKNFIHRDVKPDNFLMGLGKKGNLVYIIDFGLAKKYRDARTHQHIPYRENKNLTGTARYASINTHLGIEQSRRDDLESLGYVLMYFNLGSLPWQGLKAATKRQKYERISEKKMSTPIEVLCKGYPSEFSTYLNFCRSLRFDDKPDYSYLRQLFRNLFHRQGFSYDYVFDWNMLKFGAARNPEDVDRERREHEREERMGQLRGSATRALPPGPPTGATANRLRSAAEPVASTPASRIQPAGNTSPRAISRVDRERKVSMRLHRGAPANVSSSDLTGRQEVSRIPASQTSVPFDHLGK

[10] = test system: NOMO-1; assay: Antiproliferative activity against human NOMO1 cells after 2 days by spectrophotometric analysis; type: functional; details: NOMO-1, 48 h
[11] = target: Ribosomal protein S6 kinase beta-1 (Homo sapiens) (UniProt P23443); assay: Inhibition of human RPS6KB1 at 10 uM using KKRNRTLTK as substrate by [gamma-33P]-ATP assay relative to control; how it was run: as §2
Ribosomal protein S6 kinase beta-1 (Homo sapiens), sequence (P23443 whole entry, looked up): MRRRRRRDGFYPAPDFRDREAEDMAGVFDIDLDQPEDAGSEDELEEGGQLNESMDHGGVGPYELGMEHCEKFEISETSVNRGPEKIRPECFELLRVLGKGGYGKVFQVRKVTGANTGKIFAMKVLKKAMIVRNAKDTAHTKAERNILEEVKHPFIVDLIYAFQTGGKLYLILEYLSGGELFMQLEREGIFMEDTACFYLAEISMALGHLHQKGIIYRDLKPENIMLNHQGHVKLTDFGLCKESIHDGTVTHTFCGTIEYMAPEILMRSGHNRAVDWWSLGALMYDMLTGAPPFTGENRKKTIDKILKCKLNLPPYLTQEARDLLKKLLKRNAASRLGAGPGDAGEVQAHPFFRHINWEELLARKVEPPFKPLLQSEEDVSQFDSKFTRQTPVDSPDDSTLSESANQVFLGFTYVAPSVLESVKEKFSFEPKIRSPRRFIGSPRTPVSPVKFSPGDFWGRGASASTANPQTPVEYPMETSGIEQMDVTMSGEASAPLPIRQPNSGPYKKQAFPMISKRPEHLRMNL

[12] = target: ALK tyrosine kinase receptor (Homo sapiens) (UniProt Q9UM73); assay: Inhibition of human ALK at 10 uM using poly[Glu:Tyr] (4:1) as substrate by [gamma-33P]-ATP assay relative to control; how it was run: as §1
ALK tyrosine kinase receptor (Homo sapiens), sequence (Q9UM73 19-1620 limits assumed): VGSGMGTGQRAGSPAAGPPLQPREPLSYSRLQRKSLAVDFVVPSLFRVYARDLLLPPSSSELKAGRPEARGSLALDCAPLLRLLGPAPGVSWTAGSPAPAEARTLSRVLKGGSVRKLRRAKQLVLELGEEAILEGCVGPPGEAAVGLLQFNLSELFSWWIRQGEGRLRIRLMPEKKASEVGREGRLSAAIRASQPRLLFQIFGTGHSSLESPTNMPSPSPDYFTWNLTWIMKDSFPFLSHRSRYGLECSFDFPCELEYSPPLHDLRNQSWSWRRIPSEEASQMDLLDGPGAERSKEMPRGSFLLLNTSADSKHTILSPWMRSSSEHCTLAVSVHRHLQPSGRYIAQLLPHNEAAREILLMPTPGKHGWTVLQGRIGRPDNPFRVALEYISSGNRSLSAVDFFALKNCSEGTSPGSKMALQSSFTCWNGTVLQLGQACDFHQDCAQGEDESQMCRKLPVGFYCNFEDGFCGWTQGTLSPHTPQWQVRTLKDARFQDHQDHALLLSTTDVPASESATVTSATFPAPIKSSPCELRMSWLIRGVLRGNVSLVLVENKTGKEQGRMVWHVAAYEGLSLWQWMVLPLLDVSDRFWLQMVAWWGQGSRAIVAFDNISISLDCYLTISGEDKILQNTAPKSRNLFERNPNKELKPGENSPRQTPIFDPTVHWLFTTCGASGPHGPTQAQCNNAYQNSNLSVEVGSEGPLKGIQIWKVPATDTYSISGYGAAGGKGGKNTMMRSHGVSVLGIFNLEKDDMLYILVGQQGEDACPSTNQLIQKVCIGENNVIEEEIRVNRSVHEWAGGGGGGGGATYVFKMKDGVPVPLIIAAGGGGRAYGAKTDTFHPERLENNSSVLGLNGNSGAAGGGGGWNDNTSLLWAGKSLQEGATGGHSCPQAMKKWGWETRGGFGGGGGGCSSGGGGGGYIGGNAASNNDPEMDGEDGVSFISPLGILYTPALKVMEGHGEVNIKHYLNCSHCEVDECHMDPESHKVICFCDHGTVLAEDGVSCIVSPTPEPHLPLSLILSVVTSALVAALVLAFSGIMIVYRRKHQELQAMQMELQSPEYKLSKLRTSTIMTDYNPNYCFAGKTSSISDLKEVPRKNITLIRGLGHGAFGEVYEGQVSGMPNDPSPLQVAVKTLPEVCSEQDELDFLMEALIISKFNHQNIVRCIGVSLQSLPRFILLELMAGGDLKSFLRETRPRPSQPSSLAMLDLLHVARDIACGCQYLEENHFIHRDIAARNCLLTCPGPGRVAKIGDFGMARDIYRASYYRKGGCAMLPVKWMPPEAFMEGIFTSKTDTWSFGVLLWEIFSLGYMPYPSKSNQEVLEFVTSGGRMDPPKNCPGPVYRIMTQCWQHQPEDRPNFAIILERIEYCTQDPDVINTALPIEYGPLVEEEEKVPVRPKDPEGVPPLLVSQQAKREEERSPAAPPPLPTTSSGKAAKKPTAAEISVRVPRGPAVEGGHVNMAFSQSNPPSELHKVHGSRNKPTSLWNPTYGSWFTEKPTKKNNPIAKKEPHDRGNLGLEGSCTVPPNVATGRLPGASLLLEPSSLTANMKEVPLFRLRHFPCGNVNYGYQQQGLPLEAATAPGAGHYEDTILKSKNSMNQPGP

[13] = target: Proto-oncogene tyrosine-protein kinase ROS (Homo sapiens) (UniProt P08922); assay: Inhibition of human ROS at 10 uM using KKKSPGEYVNIEFG as substrate by [gamma-33P]-ATP assay relative to control; how it was run: as §2
[14] = target: Serine/threonine-protein kinase B-raf (Homo sapiens) (UniProt P15056); assay: Inhibition of human BRAF at 10 uM using MEK1 (K97R) as substrate by [gamma-33P]-ATP assay relative to control; how it was run: as §1
[15] = target: T1, Serine/threonine-protein kinase PLK1; assay: Inhibition of human PLK1 using casein as substrate by [gamma-33P]-ATP assay
[16] = target: Aurora kinase A (Homo sapiens, UniProt O14965); assay: Inhibition of human AuroraA using [H-LRRASLG] as substrate by [gamma-33P]-ATP assay
Aurora kinase A, sequence (O14965 whole entry): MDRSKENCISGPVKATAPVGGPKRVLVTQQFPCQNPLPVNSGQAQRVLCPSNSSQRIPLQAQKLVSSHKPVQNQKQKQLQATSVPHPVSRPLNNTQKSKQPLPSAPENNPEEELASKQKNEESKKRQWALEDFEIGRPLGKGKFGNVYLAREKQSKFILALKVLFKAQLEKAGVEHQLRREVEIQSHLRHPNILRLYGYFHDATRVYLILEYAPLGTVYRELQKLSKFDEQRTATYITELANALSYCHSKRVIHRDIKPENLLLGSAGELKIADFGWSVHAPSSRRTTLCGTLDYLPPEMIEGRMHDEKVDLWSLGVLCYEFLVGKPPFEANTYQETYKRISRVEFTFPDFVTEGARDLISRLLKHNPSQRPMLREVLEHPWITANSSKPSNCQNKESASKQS

[17] = test system: A-375; assay: Antiproliferative activity against human A375 cells after 2 days by spectrophotometric analysis; type: functional; details: A-375, 48 h
[18] = target: DNA-dependent protein kinase catalytic subunit (Homo sapiens) (UniProt P78527); assay: Inhibition of human DNA-PK at 10 uM using EPPLSQEAFADLWKK as substrate by [gamma-33P]-ATP assay relative to control; how it was run: as §1
[19] = target: Angiopoietin-1 receptor (Homo sapiens) (UniProt Q02763); assay: Inhibition of human TIE2 at 10 uM using poly[Glu:Tyr] (4:1) as substrate by [gamma-33P]-ATP assay relative to control; how it was run: as §2
[20] = target: Homeodomain-interacting protein kinase 1 (Homo sapiens) (UniProt Q86Z02); assay: Inhibition of human HIPK1 at 10 uM using MBP as substrate by [gamma-33P]-ATP assay relative to control; how it was run: as §1
[21] = target: Vascular endothelial growth factor receptor 2 (Homo sapiens) (UniProt P35968); assay: Inhibition of human KDR at 10 uM using poly[Glu:Tyr] (4:1) as substrate by [gamma-33P]-ATP assay relative to control; how it was run: as §1
[22] = target: Hepatocyte growth factor receptor (Homo sapiens) (UniProt P08581); assay: Inhibition of human c-MET at 10 uM using KKKSPGEYVNIEFG as substrate by [gamma-33P]-ATP assay relative to control; how it was run: as §2
Hepatocyte growth factor receptor (Homo sapiens), sequence (P08581 whole entry): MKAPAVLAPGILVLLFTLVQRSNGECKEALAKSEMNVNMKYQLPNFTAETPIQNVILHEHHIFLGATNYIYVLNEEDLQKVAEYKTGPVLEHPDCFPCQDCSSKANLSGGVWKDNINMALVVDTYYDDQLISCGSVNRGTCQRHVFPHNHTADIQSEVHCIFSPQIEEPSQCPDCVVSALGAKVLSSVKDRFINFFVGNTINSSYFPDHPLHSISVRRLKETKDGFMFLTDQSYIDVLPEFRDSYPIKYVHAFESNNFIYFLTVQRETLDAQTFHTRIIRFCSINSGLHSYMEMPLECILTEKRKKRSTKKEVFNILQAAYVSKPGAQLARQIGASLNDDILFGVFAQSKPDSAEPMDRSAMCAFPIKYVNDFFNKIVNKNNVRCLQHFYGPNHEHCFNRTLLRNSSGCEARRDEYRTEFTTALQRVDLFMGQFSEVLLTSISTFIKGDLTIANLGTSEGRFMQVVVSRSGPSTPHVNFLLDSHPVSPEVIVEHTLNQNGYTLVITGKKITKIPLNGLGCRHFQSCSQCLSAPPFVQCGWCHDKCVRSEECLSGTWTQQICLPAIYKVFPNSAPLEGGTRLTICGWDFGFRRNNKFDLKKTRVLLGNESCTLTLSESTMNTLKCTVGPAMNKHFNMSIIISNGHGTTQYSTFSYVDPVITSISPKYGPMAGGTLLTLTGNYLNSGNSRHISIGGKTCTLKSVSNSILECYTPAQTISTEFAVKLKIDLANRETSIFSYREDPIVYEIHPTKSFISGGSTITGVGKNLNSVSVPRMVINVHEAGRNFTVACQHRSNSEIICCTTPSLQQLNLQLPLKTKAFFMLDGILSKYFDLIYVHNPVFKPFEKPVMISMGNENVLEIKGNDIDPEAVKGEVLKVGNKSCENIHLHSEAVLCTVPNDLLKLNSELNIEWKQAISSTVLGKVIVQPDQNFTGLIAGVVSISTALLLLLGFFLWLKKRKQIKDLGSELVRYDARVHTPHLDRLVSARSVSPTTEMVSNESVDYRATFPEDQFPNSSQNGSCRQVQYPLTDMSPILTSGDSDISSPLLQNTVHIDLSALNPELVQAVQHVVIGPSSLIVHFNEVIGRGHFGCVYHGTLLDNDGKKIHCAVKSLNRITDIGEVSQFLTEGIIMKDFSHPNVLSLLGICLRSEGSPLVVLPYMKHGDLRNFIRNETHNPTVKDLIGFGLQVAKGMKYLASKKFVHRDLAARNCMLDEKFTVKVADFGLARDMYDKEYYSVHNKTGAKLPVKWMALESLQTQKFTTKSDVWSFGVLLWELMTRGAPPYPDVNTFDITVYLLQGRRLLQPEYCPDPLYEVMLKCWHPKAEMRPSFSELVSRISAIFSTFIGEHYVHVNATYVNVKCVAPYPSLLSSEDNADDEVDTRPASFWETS

[23] = target: T2, Tyrosine-protein kinase SYK (Homo sapiens, UniProt P43405); assay: Inhibition of human SYK using poly[Glu:Tyr] (4:1) as substrate by [gamma-33P]-ATP assay
[24] = test system: HeLa; assay: Antiproliferative activity against human HeLa cells after 2 days by spectrophotometric analysis; type: functional; details: 48 h
How it was run: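 Cells from ATCC were kept in RPMI 1640 with 5% FBS. They were exposed to graded concentrations in DMSO/RPMI for 48 h at 37 C under 5% CO2, then fixed with 50% trichloroacetic acid. Cellular protein was read at 540 nm at time zero and at 48 h, with and without compound. TGI (100% growth inhibition) was taken from the concentration-response curve.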

[25] = target: T2, Tyrosine-protein kinase SYK; assay: Inhibition of human SYK at 10 uM using poly[Glu:Tyr] (4:1) as substrate by [gamma-33P]-ATP assay relative to control; how it was run: as §2
[26] = target: Mast/stem cell growth factor receptor Kit (Homo sapiens) (UniProt P10721); assay: Inhibition of human c-KIT at 10 uM using poly[Glu:Tyr] (4:1) as substrate by [gamma-33P]-ATP assay relative to control; how it was run: as §2
[27] = test system: MV4-11; assay: Antiproliferative activity against human MV4-11 cells after 2 days by spectrophotometric analysis; type: functional; details: MV4-11, 48 h
[28] = target: Tyrosine-protein kinase receptor TYRO3 (Homo sapiens, UniProt Q06418); assay: Inhibition of human TYRO3 using poly[Glu:Tyr] (4:1) as substrate by [gamma-33P]-ATP assay
[29] = target: Tyrosine-protein kinase Mer (Homo sapiens) (UniProt Q12866); assay: Inhibition of human MER at 10 uM using poly[Glu:Tyr] (4:1) as substrate by [gamma-33P]-ATP assay relative to control; how it was run: as §1
[30] = target: Proto-oncogene tyrosine-protein kinase receptor Ret (Homo sapiens) (UniProt P07949); assay: Inhibition of human RET at 10 uM using MEK1 (K97R) as substrate by [gamma-33P]-ATP assay relative to control; how it was run: as §2

GI50 [1]: 1800 nM | inhibition [2]: 20.5% | inhibition [3]: -3.6% | inhibition [4]: 95.2% | inhibition [5]: 92.2% | inhibition [6]: 26% | pIC50 [7]: 8.34 | inhibition [8]: 87.7% | inhibition [9]: -2.5% | inhibition [11]: 65.5% | inhibition [12]: 71.3% | inhibition [13]: 92.2% | inhibition [14]: 6.7% | pIC50 [15]: 8.06 | pIC50 [16]: 8.52 | GI50 [17]: 1000 nM | inhibition [18]: -4% | inhibition [19]: 65.4% | inhibition [20]: 83.8% | inhibition [21]: 55.8% | inhibition [22]: 17.9% | pIC50 [23]: 8.29 | GI50 [24]: 730 nM | inhibition [25]: 95.3% | inhibition [26]: 17.8% | GI50 [27]: 100 nM | pIC50 [28]: 7.30 | inhibition [29]: 90.6% | inhibition [30]: 85.2%
SMILES: CC(=O)N1CCN(c2ccc(Nc3ncc(C(F)(F)F)c(N4Cc5cccc(N(C)S(C)(=O)=O)c5C4)n3)cc2)CC1
GI50 [10]: 3800 nM
